The source made the active and inactive calls. The rule behind the calls is not given here.
Tests used:
A549 [1] = assay: Growth inhibition of human A549 cells after 48 hrs; format: functional, cell-based; settings: A549, 24 h, in the assay text read “after 24 hrs” for “after 48 hrs”
[2] = Lipophilicity, log P of the compound; format: physicochemical; settings: octanol/water
A549 [3] = assay: Growth inhibition of human A549 cells after 24 hrs; format: functional, cell-based; settings: A549, 48 h, in the assay text read “after 48 hrs” for “after 24 hrs”
Procedure, shortened: (§1)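 Compounds dissolved in DMSO, final DMSO below 0.1% (v/v) in culture medium. Cells seeded in 96-well plates and treated at 10–80 μM for 24 or 48 h. Viability by MTT assay with absorbance read at 570 nm. Controls were untreated medium and 0.1% DMSO vehicle.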

A549 [4] = assay: Reduction of cell viability of human A549 cells at 40 uM after 24 hrs by MTT assay; format: functional; procedure, shortened: as §1
A549 [5] = assay: Reduction of cell viability of human A549 cells at 80 uM after 48 hrs by MTT assay; format: functional; procedure, shortened: as §1
A549 [6] = assay: Effect on nuclear fragmentation in human A549 cells at 40 uM after 48 hrs by AO staining method; format: functional, cell-based
Procedure, shortened: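 Cells cultured 48 h in fresh medium with 0 or 40 μM compound, then stained with 5 μg/ml acridine orange at room temperature. Chromatin condensation and DNA fragmentation imaged by laser scanning confocal/fluorescence microscopy. Images representative of three independent experiments.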

A549 [7] = assay: Induction of apoptosis in A549 cells assessed as LDH release at 40 uM after 48 hrs; format: functional, cell-based; settings: Homo sapiens
Procedure, shortened: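 Culture medium collected after 48 h treatment at 40 μM and assayed for LDH release, compared against an untreated control group; n = 3.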

A549 [8] = assay: Reduction of cell viability of human A549 cells at 40 uM after 48 hrs by MTT assay; format: functional; procedure, shortened: as §1
A549 [9] = assay: Effect on cell morphology in human A549 cells assessed as cell shrinkage at 40 uM after 48 hrs; format: functional, cell-based
Procedure, shortened: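 Cells exposed to 40 μM compound for 24 h and 48 h, then inspected under a phase contrast microscope for shrinkage. Untreated cells served as control.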

Row | IC50 (A549 [1]) [µM] | logP [2] | IC50 (A549 [3]) [µM] | Structure (SMILES) | Activity (A549 [4]) [%] | Activity (A549 [5]) [%] | Activity (A549 [6]) | Activity (A549 [7]) | Activity (A549 [8]) [%] | Activity (A549 [9])
1 | 232 | 3.24 | 38.7 | NNC(=O)c1cc(-c2ccc(Cl)cc2)nn1Cc1ccccc1 |  |  |  |  |  | 
2 | 240 | 2.76 |  | COc1ccc(-c2cc(C(=O)NN)n(Cc3ccc(Cl)nc3)n2)cc1 |  |  |  |  |  | 
3 | 121 | 3.12 | 30.2 | NNC(=O)c1cc(-c2ccc(Cl)cc2)nn1Cc1ccc(Cl)nc1 |  |  |  |  |  | 
4 | 550 | 2.87 |  | COc1ccc(-c2cc(C(=O)NN)n(Cc3ccccc3)n2)cc1 |  |  |  |  |  | 
5 | 440 | 2.73 |  | NNC(=O)c1cc(-c2ccccc2)nn1Cc1ccccc1 |  |  |  |  |  | 
6 | 49.9 | 4.6 | 23.9 | COc1ccc(-c2cc(C(=O)NN)n(Cc3ccc(C(C)(C)C)cc3)n2)cc1 | 52 | 6 | Active | Active | 26 | 
7 | 68.3 | 4.94 | 18.5 | CC(C)(C)c1ccc(Cn2nc(-c3ccc(Cl)cc3)cc2C(=O)NN)cc1 | 52 | 13 | Active | Active | 26 | 
8 | 224 | 2.52 | 67.7 | NNC(=O)c1cc(-c2ccccc2)nn1Cc1ccc(Cl)nc1 |  |  |  |  |  | 
9 | 66.2 | 4.49 | 26.6 | CC(C)(C)c1ccc(Cn2nc(-c3ccccc3)cc2C(=O)NN)cc1 | 52 | 15 | Active | Active | 26 | Active

From ChEMBL document CHEMBL1137467, “Synthesis and structure-activity relationships of novel 1-arylmethyl-3-aryl-1H-pyrazole-5-carbohydrazide derivatives as potential agents against A549 lung cancer cells” (Bioorg Med Chem, 2007)
